For the data set, the system named is MS2 coat protein. The data set can be described thus: apparent Kd, MS2 coat protein; higher = weaker binding; RNA-MaP array; FMN 200 µM where present. The procedure, abridged: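 Each design was made on Illumina sequencing-chip clusters by stalled E. coli RNA polymerase and titrated with SNAP-549-labelled MS2 coat protein from 0.7 or 1.5 nM, doubling to 3 µM, in the absence and then the presence of constant ligand. The buffer was 100 mM Tris-HCl pH 7.5, 80 mM KCl, 4 mM MgCl2, BSA, DTT, yeast tRNA and Tween-20. The apparent Kd is the median of filtered per-cluster fits of binding curves, with green signal normalised to red-channel RNA signal and control-cluster median Fmax.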

The mark [1] stands for this setting: designed as: ON switch for flavin mononucleotide, no ligand.
Setting [2] is: ligand present: flavin mononucleotide, designed as: ON switch for flavin mononucleotide.
The mark [3] stands for this setting: designed as: OFF switch for flavin mononucleotide, no ligand.
Setting [4] is: ligand present: flavin mononucleotide, designed as: OFF switch for flavin mononucleotide.

From the EternaBench riboswitch data come the findings set out here.

As for “UGUAAGAUGCAGAAGGUGUUAGCUAGAGCUACGACAUGAGGAUCACCCAUGUACUAGAAACAGUACAAGGAUAUGCAUCUUACU”, the apparent Kd (in general, the concentration giving half-maximal binding under the conditions of the assay) by setting is: under setting [1], 18 nM; under setting [2], 6.53 nM.
With “ACAAUAGUAUCACAUGUAUUACAUGAGGAUCACCCAUGUAACUAGGAUAUGUUUUAAAAUUUACAACAGAAGGAGUUAUUAUGU”, the “apparent Kd” value under setting [3] was found to be 8.2 nM and the “apparent Kd” value under setting [4] stood at 14.6 nM.
For “UUAUUUCCUCAUGUACAUGAGGAACAUGAGGAUCACCCAUGUAGAAGGAUUUCAAUAAAAUUAAAAUAGGAUAUACAUAUAUUU”, the “apparent Kd” value under setting [3] is 68.3 nM and the “apparent Kd” value under setting [4] is 81.6 nM.
For “CUGCUCCGUGUAGGAUAUGCAUACUCCCAUUAUGCAGAAGGACAUGAGGAUCACCCAUGUAUGUUAUUAUCACGUGUUGCGUAC”, the “apparent Kd” value reads like this: under setting [3], 25.7 nM; under setting [4], 92.2 nM.
For “UACCGCUCUGAAGGAUAUCCACUGGGAUGCUGGAUGUAUGAGCGUACAUGAGGAUCACCCAUGUAGGAGAAGGUCAGGCAUUCC” the same measures were 5.8 nM and 7.84 nM.
For the sequence “AUUAGUAUCUAGGAUAUCUAGUACAUAGUAUCUAGAGAAGGAGAUACAUGAGGAUCACCCAUGUUCUGUGUUCU”, the “apparent Kd” value by setting is: under setting [3], 27.2 nM; under setting [4], 64.5 nM.
In the case of “GCCCGACAUGAGGAUCACCCAUGUGGGAAACCGCGAGGAUAUCCGGGCCCGAAAGGGCCCGGAGAAGGCGCCGGGC”, the “apparent Kd” value is, setting by setting: under setting [1], 12.5 nM; under setting [2], 10.9 nM.
For “CUCGGACAUGAGGAUCACCCAUGUGAGGAUAUGAUGCGAUCGUCGAAAGACGAUAGCAUCAGAAGGCACAAAUG”, the “apparent Kd” value amounted to 75.6 nM under setting [3] and 301 nM under setting [4].
For the sequence “CUCGUGUAAGGAUAUGCGAGCCGCGGAAAUACACCGCGGAGGUAGAAGGUACAUGAGGAUCACCCAUGUAAAAC”, the “apparent Kd” value runs as follows: under setting [3], 25.5 nM; under setting [4], 103 nM.
With “GUAGCUAUCGGAGGAUAUUCAUACUGGAAACGGACAUGAGGAUCACCCAUGUGGCGAAAGCCUUGGGAGAAGGUCGAUAGCUAC”, the “apparent Kd” value under setting [1] worked out at 177 nM and the “apparent Kd” value under setting [2] is 10.1 nM.
In the same order, the values of “GCCAUCACGUGAGGAUAUGCUCCCGUUUCGGGAGCAGAAGGCAUGUCAUAAGACAUGAGGAUCACCCAUGUAGAUAAGAUGGCA” are 236 nM and 12.4 nM.
Consider “AUAAUAAUAUAAGGAUAUACGUCACUGCGUCAGCAGUGUGGUAAGAUCACAUGAGGAUCACCCAUGUAGAAGGAUAAAUUAAAU”, for which the “apparent Kd” value reads like this: under setting [3], 12.4 nM; under setting [4], 9.22 nM.
In the same order, the values of “CAGCGGUCAGGAUAUGCAUGGCGGGACUUGCGUCGUGGCGUGGAGAAGGGACAUGAGGAUCACCCAUGUGGGAA” are 134 nM and 81.9 nM.
With “AACAGCUCGUCAGGAUAUAUUAUCUUUUAAUGUAUUUAUGUACAUGAGGAUCACCCAUGUUGUUUGUAGAAGGGACGAGCUGAA”, the “apparent Kd” value runs as follows: under setting [3], 11.1 nM; under setting [4], 13.1 nM.
In the same order, the values of “UGACGGAGCUGAGGAUAUACAUGAGGAUCACCCAUGUAAGAUCUCCAGGAAACUGGAGAUCAAAAGUAGAAGGCAGCUCCGUCA” are 15.4 nM and 23.4 nM.
In the same order, the values of “GUGCAAUGAGGAUAUACGUAGGUGAAAAUCUGUGUGCUCCUACAUGAGGAUCACCCAUGUAGAAGGCAUGUCAC” are 17.1 nM and 28.2 nM.
For the sequence “AGCUACGUUUCGUAGCAGCUAGGUGAGGAUAUUCAAUUUUUCACAUGAGGAUCACCCAUGUAUGUGAAGAAGGCGCCUAGAAAG”, the “apparent Kd” value under setting [1] came to 13.3 nM and the “apparent Kd” value under setting [2] was 4.77 nM.
On to “AACUACUCUGUGAGGAUAUGCGAUCGUUGAUCAAAGCAGAAGGCACAUGAGGAUCACCCAUGUUCCUACGAGGG”, for which the “apparent Kd” value came out at 29.3 nM under setting [3] and 73.1 nM under setting [4].
“CUCGUGUUAGGAUAUGGAUAGCCGUUUGACGAGCGAGGGCACUAGAAGGAACAUGAGGAUCACCCAUGUAAAAA”: the “apparent Kd” value amounted to 21.3 nM under setting [3] and 21.1 nM under setting [4].
For the sequence “GUACUGAAGCUUUGCUUUAGUCGUACAUGAGGAUCACCCAUGUAGGAUAUGGUAGGCUAUGCUUACUAGAAGGAUAGAGUGAUC”, the “apparent Kd” value under setting [3] was 88.8 nM and the “apparent Kd” value under setting [4] amounted to 46.4 nM.
